In ChEMBL document CHEMBL5712920, “The histone methyltransferase inhibitor A-366 enhances hemoglobin expression in erythroleukemia cells upon co-exposure with chemical inducers in culture” (J Biol Res (Thessalon), 2021):
The source made the active and inactive calls. The rule behind the calls is not given here.

Assays:
FLC clone 745 [1] = assay: Cytotoxicity against mouse FLC clone 745 cells assessed as reduction in cell viability at IC50 concentration measured up to 96 hrs by Neubauer chamber based microscopic analysis; type: toxicity; settings: flc clone 745, 96 h
Outline: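 MEL-745 cells treated continuously with compound at its previously determined 48 h IC50, without inducer, for up to 96 h. Total cell number counted daily in a Neubauer chamber. Final DMSO ≤0.2% v/v.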

[2] = Cytotoxicity against mouse FLC clone 745 cells assessed as reduction in cell viability measured after 48 hrs by Neubauer chamber based microscopic analysis; type: toxicity
[3] = Inhibition of G9a/GLP in HMBA-stiumulated mouse FLC clone 745 cells assessed as increase in erythroid differentiation at IC50 concentration measured after 72 hrs by benzidine-H2O2 based assay (reference value: 69.6%); settings: condition erythroleukemia
[4] = Inhibition of G9a/GLP in HMBA-stiumulated mouse FLC clone 745 cells assessed as increase in erythroid differentiation at IC50 concentration measured after 96 hrs by benzidine-H2O2 based assay (reference value: 79.45%); settings: condition erythroleukemia
FLC clone 745 [5] = assay: Induction of cell cycle arrest in mouse FLC clone 745 cells assessed as accumulation cells at G1/G0 phase at 10^-6 M after 48 hrs by PI staining based flow cytometric analysis (reference value: 25.43%); type: functional; settings: dose 1 10^-6M, at 1 µM
Outline: (§1)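 MEL cells plated at 5 × 10^5 per well and synchronized by serum deprivation for 24 h. Cells then incubated with compound at 10−6 M, alone or with HMBA 5 × 10−3 M, for 24, 48 and 72 h. Fixed in 70% ethanol overnight at 4 °C, stained with propidium iodide, and DNA content measured by flow cytometry to assign subG1, G1, S, G2/M and >4N fractions.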

FLC clone 745 [6] = assay: Inhibition of G9a/GLP in HMBA-stiumulated mouse FLC clone 745 cells assessed as increase in HBB mRNA expression at 10^-6 M after 48 hrs by qPCR analsysis; type: cell-based; settings: dose 1.0 10^-6M
Outline: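 MEL cells treated for 48 h with HMBA 5 × 10−3 M plus compound at 10−6 M. Total RNA reverse-transcribed, and β-globin transcripts measured by qPCR. Data normalized to β-actin using the 2−ΔΔCt method; Student's t-test.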

FLC clone 745 [7] = assay: Inhibition of G9a/GLP in HMBA-stiumulated mouse FLC clone 745 cells assessed as increase in HBB protein expression at 10^-6 M after 48 hrs by Western blot analsysis; type: cell-based; settings: dose 1.0 10^-6M
Outline: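 MEL cells treated for 48 h with HMBA 5 × 10−3 M plus compound at 10−6 M. About 10^6 cells lysed in Tris/NaCl/2% SDS, sonicated, and protein quantified by BCA. 20 µg run on a 12% SDS-PAGE gel and transferred to PVDF. Membrane probed overnight at 4 °C with anti-hemoglobin β/γ/δ/ε, with β-tubulin as loading control, then HRP secondary for 1 h at room temperature.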

FLC clone 745 [8] = assay: Induction of cell cycle arrest in mouse FLC clone 745 cells assessed as accumulation cells at G1/G0 phase at 10^-6 M after 24 hrs by PI staining based flow cytometric analysis (reference value: 19.61%); type: functional; settings: dose 1 10^-6M, at 1 µM; outline: as §1
FLC clone 745 [9] = assay: Induction of cell cycle arrest in mouse FLC clone 745 cells assessed as accumulation cells at S phase at 10^-6 M after 24 hrs by PI staining based flow cytometric analysis (reference value: 28.46%); type: functional; settings: dose 1 10^-6M, at 1 µM; outline: as §1
FLC clone 745 [10] = assay: Induction of cell cycle arrest in mouse FLC clone 745 cells assessed as accumulation cells at subG1 phase at 10^-6 M after 24 hrs by PI staining based flow cytometric analysis (reference value: 24.11%); type: functional; settings: dose 1 10^-6M, at 1 µM; outline: as §1
FLC clone 745 [11] = assay: Induction of cell cycle arrest in mouse FLC clone 745 cells assessed as accumulation cells at > 4N phase at 10^-6 M after 24 hrs by PI staining based flow cytometric analysis (reference value: 13.47%); type: functional; settings: dose 1 10^-6M, at 1 µM; outline: as §1
FLC clone 745 [12] = assay: Induction of cell cycle arrest in mouse FLC clone 745 cells assessed as accumulation cells at G1/G0 phase at 10^-6 M after 72 hrs by PI staining based flow cytometric analysis (reference value: 26.4%); type: functional; settings: dose 1 10^-6M, at 1 µM; outline: as §1
FLC clone 745 [13] = assay: Induction of cell cycle arrest in mouse FLC clone 745 cells assessed as accumulation cells at S phase at 10^-6 M after 72 hrs by PI staining based flow cytometric analysis (reference value: 24.02%); type: functional; settings: dose 1 10^-6M, at 1 µM; outline: as §1
FLC clone 745 [14] = assay: Induction of cell cycle arrest in HMBA-stimulated mouse FLC clone 745 cells assessed as accumulation cells at G1/G0 phase at 10^-6 M after 24 hrs by PI staining based flow cytometric analysis (reference value: 17.28%); type: functional; settings: dose 1 10^-6M, at 1 µM; outline: as §1
FLC clone 745 [15] = assay: Induction of cell cycle arrest in HMBA-stimulated mouse FLC clone 745 cells assessed as accumulation cells at S phase at 10^-6 M after 24 hrs by PI staining based flow cytometric analysis (reference value: 21.59%); type: functional; settings: dose 1 10^-6M, at 1 µM; outline: as §1
FLC clone 745 [16] = assay: Induction of cell cycle arrest in HMBA-stimulated mouse FLC clone 745 cells assessed as accumulation cells at G2/M phase at 10^-6 M after 24 hrs by PI staining based flow cytometric analysis (reference value: 9.52%); type: functional; settings: dose 1 10^-6M, at 1 µM; outline: as §1
FLC clone 745 [17] = assay: Induction of cell cycle arrest in HMBA-stimulated mouse FLC clone 745 cells assessed as accumulation cells at subG1 phase at 10^-6 M after 24 hrs by PI staining based flow cytometric analysis (reference value: 41.78%); type: functional; settings: dose 1 10^-6M, at 1 µM; outline: as §1
FLC clone 745 [18] = assay: Induction of cell cycle arrest in HMBA-stimulated mouse FLC clone 745 cells assessed as accumulation cells at G1/G0 phase at 10^-6 M after 48 hrs by PI staining based flow cytometric analysis (reference value: 15.23%); type: functional; settings: dose 1 10^-6M, at 1 µM; outline: as §1
FLC clone 745 [19] = assay: Induction of cell cycle arrest in HMBA-stimulated mouse FLC clone 745 cells assessed as accumulation cells at subG1 phase at 10^-6 M after 48 hrs by PI staining based flow cytometric analysis (reference value: 43.83%); type: functional; settings: dose 1 10^-6M, at 1 µM; outline: as §1
FLC clone 745 [20] = assay: Induction of cell cycle arrest in HMBA-stimulated mouse FLC clone 745 cells assessed as accumulation cells at G1/G0 phase at 10^-6 M after 72 hrs by PI staining based flow cytometric analysis (reference value: 7.19%); type: functional; settings: dose 1 10^-6M, at 1 µM; outline: as §1
FLC clone 745 [21] = assay: Induction of cell cycle arrest in HMBA-stimulated mouse FLC clone 745 cells assessed as accumulation cells at S phase at 10^-6 M after 72 hrs by PI staining based flow cytometric analysis (reference value: 19.52%); type: functional; settings: dose 1 10^-6M, at 1 µM; outline: as §1
FLC clone 745 [22] = assay: Induction of cell cycle arrest in HMBA-stimulated mouse FLC clone 745 cells assessed as accumulation cells at > 4N phase at 10^-6 M after 72 hrs by PI staining based flow cytometric analysis (reference value: 4.66%); type: functional; settings: dose 1 10^-6M, at 1 µM; outline: as §1
K562 [23] = assay: Induction of apoptosis in human K562 cells assessed as effect on caspase-3 mRNA expression level at 1 to 10 uM cells after 48 hrs by qPCR analysis; type: toxicity, cell-based; settings: k562, 48 h, dose 1-10 µM
Outline: (§2)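 K562 cells at 10^5 cells/ml grown without compound (control) or with 10−6 M or 10−5 M compound for 48 h. Total RNA isolated, then checked by gel electrophoresis and spectrophotometry. Transcripts quantified by qPCR.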

K562 [24] = assay: Induction of apoptosis in human K562 cells assessed as effect on Bax mRNA expression level at 1 to 10 uM cells after 48 hrs by qPCR analysis; type: toxicity, cell-based; settings: k562, 48 h, dose 1-10 µM; outline: as §2

Q: What does the source list for `COc1cc2c(cc1OCCCN1CCCC1)N=C(N)C21CCC1`?
A: Activity (FLC clone 745 [1]): Non-Toxic; IC50 at 48 h [2]: > 100 µM; inhibition (INH) [3]: 76.6%; inhibition (INH) [4]: 83.75%; Activity (FLC clone 745 [5]): 21%; inhibition (FLC clone 745 [6]): Active; inhibition (FLC clone 745 [7]): Active; Activity (FLC clone 745 [8]): 20.43%; Activity (FLC clone 745 [9]): 23.91%; Activity (FLC clone 745 [10]): 37.13%; Activity (FLC clone 745 [11]): 9.49%; Activity (FLC clone 745 [12]): 14.22%; Activity (FLC clone 745 [13]): 23.1%; Activity (FLC clone 745 [14]): 12.13%; Activity (FLC clone 745 [15]): 1.26%; Activity (FLC clone 745 [16]): 6.93%; Activity (FLC clone 745 [17]): 55.4%; Activity (FLC clone 745 [18]): 11.73%; Activity (FLC clone 745 [19]): 50.9%; Activity (FLC clone 745 [20]): 8.17%; Activity (FLC clone 745 [21]): 19.84%; Activity (FLC clone 745 [22]): 2.89%; Activity (K562 [23]): Non-Toxic; Activity (K562 [24]): Non-Toxic
